Active and inactive are the calls of the source. The calls are words filed in the database; no cut-off is given here.
Assays:
HT-29 [1] = assay: Cytotoxicity against human HT-29 cells after 72 hrs by MTT assay; type: functional, cell-based; conditions: HT-29, 72 h
How it was run: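 HT-29 cells, grown in DMEM with 2 mM L-glutamine, 10% heat-inactivated FBS and 1% penicillin/streptomycin at 37 °C, seeded at 1 × 10⁵ cells/ml and exposed 72 h to a range of compound concentrations in DMSO. Cells were then given MTT 3 h, formazan dissolved in SDS/formamide lysis buffer pH 4.7, and absorbance read at 620 nm. Values are % of untreated control; IC50 is from ≥3 experiments.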

HT-29 [2] = assay: Induction of apoptosis in human HT-29 cells assessed as hypodiploid DNA content at 0.1 uM after 48 hrs using propidium iodide staining by flow cytometry; type: functional
How it was run: (§1)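 Cultured HT-29 cells were plated at 5 × 10⁵ per 6-cm dish the day before treatment, then exposed 48 h to 0.1–5 μM. Cells were washed in PBS and taken up in 0.1% sodium citrate, 0.1% Triton X-100 and 50 μg/ml PI for 30 min at 4 °C in the dark. Nuclei were run by flow cytometry with debris gated out by forward scatter, and % hypodiploid nuclei counted. Three experiments in triplicate.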

HT-29 [3] = assay: Induction of apoptosis in human HT-29 cells after 48 hrs assessed as hypodiploid DNA content using propidium iodide staining by flow cytometry; type: functional, cell-based; how it was run: as §1
HT-29 [4] = assay: Induction of apoptosis in human HT-29 cells after 48 hrs using propidium iodide staining by flow cytometry in presence of Z-VAD-FMK; type: functional, cell-based
How it was run: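 HT-29 cells were pretreated with the general caspase inhibitor Z-VAD-FMK at 50 μM for 30 min before compound was added, then incubated 48 h. Nuclei were stained with PI in 0.1% citrate/0.1% Triton X-100 for 30 min at 4 °C in the dark. Hypodiploid % was scored by flow cytometry. Three experiments in triplicate; Bonferroni test.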

[5] = target: DNA topoisomerase 2-alpha (Homo sapiens) (UniProt P11388); assay: Inhibition of human recombinant topoisomerase 2alpha-mediated pBR322 DNA cleavage after 30 mins
HT-29 [6] = assay: Blockade of cell cycle progression in human HT-29 cells; type: functional, cell-based
[7] = target: DNA topoisomerase 2-alpha (Homo sapiens) (UniProt P11388); assay: Inhibition of human recombinant topoisomerase 2alpha-mediated pBR322 DNA cleavage at 10 uM after 30 mins
HT-29 [8] = assay: Induction of apoptosis in human HT-29 cells assessed as hypodiploid DNA content at 0.5 uM after 48 hrs using propidium iodide staining by flow cytometry; type: functional, cell-based; how it was run: as §1

Chain of DNA topoisomerase 2-alpha (Homo sapiens) (P11388 whole entry): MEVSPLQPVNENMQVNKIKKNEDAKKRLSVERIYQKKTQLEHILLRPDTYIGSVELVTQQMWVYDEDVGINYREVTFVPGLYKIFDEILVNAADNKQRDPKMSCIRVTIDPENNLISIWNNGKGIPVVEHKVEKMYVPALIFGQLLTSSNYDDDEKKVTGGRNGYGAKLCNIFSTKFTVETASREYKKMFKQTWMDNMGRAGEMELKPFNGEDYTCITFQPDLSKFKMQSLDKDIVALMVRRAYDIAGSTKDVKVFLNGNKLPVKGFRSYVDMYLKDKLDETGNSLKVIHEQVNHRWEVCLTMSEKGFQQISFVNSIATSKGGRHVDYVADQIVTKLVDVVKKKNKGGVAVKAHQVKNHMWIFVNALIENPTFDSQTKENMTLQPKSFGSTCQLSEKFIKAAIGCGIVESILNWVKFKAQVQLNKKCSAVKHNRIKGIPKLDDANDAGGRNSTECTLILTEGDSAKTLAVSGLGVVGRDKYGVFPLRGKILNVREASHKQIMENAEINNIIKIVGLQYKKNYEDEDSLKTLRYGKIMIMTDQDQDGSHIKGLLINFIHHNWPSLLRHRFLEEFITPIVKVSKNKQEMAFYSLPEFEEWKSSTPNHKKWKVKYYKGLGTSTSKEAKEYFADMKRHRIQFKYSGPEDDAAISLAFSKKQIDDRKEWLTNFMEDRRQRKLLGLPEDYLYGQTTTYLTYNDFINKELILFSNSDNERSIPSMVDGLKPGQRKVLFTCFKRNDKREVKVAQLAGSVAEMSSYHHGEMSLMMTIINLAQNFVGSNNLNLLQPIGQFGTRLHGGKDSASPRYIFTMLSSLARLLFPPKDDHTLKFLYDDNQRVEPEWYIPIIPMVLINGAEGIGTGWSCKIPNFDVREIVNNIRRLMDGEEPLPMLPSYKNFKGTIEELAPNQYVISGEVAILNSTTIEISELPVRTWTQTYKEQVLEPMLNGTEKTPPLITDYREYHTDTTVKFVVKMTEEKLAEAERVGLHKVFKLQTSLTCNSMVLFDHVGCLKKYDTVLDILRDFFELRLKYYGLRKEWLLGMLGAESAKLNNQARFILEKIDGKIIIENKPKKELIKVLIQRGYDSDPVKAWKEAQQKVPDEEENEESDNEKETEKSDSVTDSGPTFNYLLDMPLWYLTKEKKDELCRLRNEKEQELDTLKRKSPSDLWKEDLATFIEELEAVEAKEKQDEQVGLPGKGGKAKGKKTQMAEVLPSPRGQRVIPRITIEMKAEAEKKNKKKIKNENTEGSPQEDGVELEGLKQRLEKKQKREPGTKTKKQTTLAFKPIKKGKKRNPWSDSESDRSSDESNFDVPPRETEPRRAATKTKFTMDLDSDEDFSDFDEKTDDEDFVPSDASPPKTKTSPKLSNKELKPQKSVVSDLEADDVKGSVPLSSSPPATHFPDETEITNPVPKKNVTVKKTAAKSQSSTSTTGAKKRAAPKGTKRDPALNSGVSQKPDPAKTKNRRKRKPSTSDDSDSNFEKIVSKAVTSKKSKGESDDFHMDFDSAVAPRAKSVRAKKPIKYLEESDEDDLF

Activity [5]	Structure (SMILES)	IC50 (HT-29 [1])	Activity (HT-29 [6])	other results
inactive	O=C1c2cccc3cc([N+](=O)[O-])cc(c23)C(=O)N1CCCNCCNCCCN1C(=O)c2cccc3cc([N+](=O)[O-])cc(c23)C1=O	501 nM	inactive	Activity (HT-29 [2]): 40%; Activity (HT-29 [3]): Dose-dependent effect; Activity (HT-29 [4]): inactive
–	O=C1c2cccc3cc([N+](=O)[O-])cc(c23)C(=O)N1CCN1CC2CCC(C1)N2CCN1C(=O)c2cccc3cc([N+](=O)[O-])cc(c23)C1=O	7300 nM	inactive	–
–	O=C1c2cccc3cc([N+](=O)[O-])cc(c23)C(=O)N1CCCCNCCNCCCNCCNCCCCN1C(=O)c2cccc3cc([N+](=O)[O-])cc(c23)C1=O	160 nM	–	Activity [7]: Active
–	O=C1c2cccc3cc([N+](=O)[O-])cc(c23)C(=O)N1CCN1CCN(CCN2C(=O)c3cccc4cc([N+](=O)[O-])cc(c34)C2=O)CC1	2100 nM	inactive	–
–	O=C1c2cccc3cccc(c23)C(=O)N1CCCCNCCNCCCNCCNCCCCN1C(=O)c2cccc3cccc(c23)C1=O	6100 nM	–	–
inactive	O=C1c2cccc3cc([N+](=O)[O-])cc(c23)C(=O)N1CCCNC1CC1NCCCN1C(=O)c2cccc3cc([N+](=O)[O-])cc(c23)C1=O (stereo not given)	3300 nM	inactive	Activity (HT-29 [8]): Active; Activity (HT-29 [3]): Dose-dependent effect; Activity (HT-29 [4]): inactive
–	O=C1c2cccc3cccc(c23)C(=O)N1CCNCCCNCCN1C(=O)c2cccc3cccc(c23)C1=O [ELINAFIDE]	38 nM	–	–
–	C[C@@H]1CN(CCN2C(=O)c3cccc4cc([N+](=O)[O-])cc(c34)C2=O)C[C@H](C)N1CCN1C(=O)c2cccc3cc([N+](=O)[O-])cc(c23)C1=O	6100 nM	inactive	–

Structure (SMILES)	Activity [5]	IC50 (HT-29 [1])	Activity (HT-29 [6])	other results
O=C1c2cccc3cc([N+](=O)[O-])cc(c23)C(=O)N1CCNCCNCCN1C(=O)c2cccc3cc([N+](=O)[O-])cc(c23)C1=O	inactive	200 nM	inactive	–

Source: ChEMBL document CHEMBL1139331, “Molecular modelling studies, synthesis and biological activity of a series of novel bisnaphthalimides and their development as new DNA topoisomerase II inhibitors” (Bioorg Med Chem, 2009)
